Values after ≈ are worked out from the molar mass of the structure shown. Active and inactive are the calls of the source. The calls are words filed in the database; no cut-off is given here.
What was measured:
Leishmania donovani = test: Antileishmanial activity against Leishmania donovani promastigotes; assay type: functional, organism-based
Method in brief: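 L. donovani promastigotes from a 3-day culture in RPMI 1640 with 10% FCS, diluted to 5×10^5/mL. Drug dilutions made directly in the cell suspension. 48 h at 26 °C. Growth measured by Alamar Blue fluorescence at 544/590 nm. IC50 and IC90 from percent growth versus concentration.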

Aspergillus fumigatus = test: Antifungal activity against Aspergillus fumigatus ATCC 90906; assay type: functional, organism-based; conditions: for MIC: in the assay text read “Antifungal” for “Antibacterial”
Method in brief: (§1)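 Broth microdilution following modified NCCLS methods, Franzblau variant for M. intracellulare. DMSO samples serially diluted in saline and tested in duplicate. Inoculum set by 0.5 McFarland. Media: C. albicans SDB or RPMI 1640; C. neoformans SDB; A. fumigatus YM broth (MIC) or RPMI-1640 + 5% Alamar Blue (IC50); M. intracellulare 7H9/OADC + 5% Alamar Blue. Top final concentration 20 µg/mL.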

Cryptococcus neoformans = test: Antifungal activity against Cryptococcus neoformans ATCC 90113; assay type: functional, organism-based; method in brief: as §1
Candida albicans = test: Antifungal activity against Candida albicans ATCC 90028; assay type: functional; method in brief: as §1
Plasmodium falciparum [1] = test: Anti-infective activity against Plasmodium falciparum W2 in erythrocytes; assay type: functional, organism-based
Vero = test: Cytotoxicity against Vero cells; assay type: cell-based; conditions: Chlorocebus sabaeus
Method in brief: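 VERO monkey kidney […] seeded at 25,000 cells/well and grown 24 h, then exposed to compound for 48 h, highest concentration 23.8 µg/ml. Viability by neutral red uptake. IC50 from growth-inhibition curves. DMSO as vehicle control.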

[2] = Anti-infective activity against Plasmodium falciparum D6 infected red blood cells; assay type: functional
[3] = test system: Mycobacterium intracellulare; test: Antibacterial activity against Mycobacterium intracellular ATCC 23068; assay type: functional, organism-based; method in brief: as §1
Plasmodium falciparum [4] = test: Anti-infective activity against Plasmodium falciparum W2 in erythrocytes up to 4.76 ug/mL; assay type: functional, organism-based
Plasmodium falciparum [5] = test: Anti-infective activity against Plasmodium falciparum D6 infected red blood cells up to 4.76 ug/mL; assay type: functional

SMILES	IC50 (Leishmania donovani)	IC50 (Aspergillus fumigatus)	MIC (Cryptococcus neoformans)	MIC (Candida albicans)	IC50 (Plasmodium falciparum [1])	IC50 [2]	MIC (Aspergillus fumigatus)	IC50 [3]	IC50 (Cryptococcus neoformans)	IC50 (Vero)	Activity (Plasmodium falciparum [4])	Activity (Plasmodium falciparum [5])
N=C(N)c1ccc(OCCCCCOc2ccc(C(=N)N)cc2)cc1 [PENTAMIDINE]	0.7 mg/L (≈ 2.06 µM)											
C[C@@H]1[C@H](O)[C@@H](C)/C=C/C=C/C=C/C=C/C=C/C=C/C=C/[C@H](O[C@@H]2O[C@H](C)[C@@H](O)[C@H](N)[C@@H]2O)C[C@@H]2O[C@](O)(C[C@@H](O)C[C@@H](O)[C@H](O)CC[C@@H](O)C[C@@H](O)CC(=O)O[C@H]1C)C[C@H](O)[C@H]2C(=O)O [AMPHOTERICIN B]		0.85 mg/L (≈ 0.92 µM)	0.95 mg/L (≈ 1.03 µM)	0.25 mg/L (≈ 0.271 µM)								
C[C@@H]1CC[C@H]2[C@@H](C)C(=O)O[C@@H]3O[C@@]4(C)CC[C@@H]1[C@]32OO4 [ARTEMISININ]					0.02 mg/L (≈ 0.0708 µM)	0.02 mg/L (≈ 0.0708 µM)				> 4.7 mg/L		
C[n+]1cccc2sc3ccc([N+](=O)[O-])cc3c21.[I-]	> 40 mg/L		> 20 mg/L	> 20 mg/L	0.46 mg/L	0.4 mg/L	> 20 mg/L	> 20 mg/L		> 23.8 mg/L		
CCN(CC)CCCC(C)Nc1ccnc2cc(Cl)ccc12 (centres undefined) [CHLOROQUINE]						0.02 mg/L (≈ 0.0625 µM)				> 4.7 mg/L		
C[n+]1cccc2sc3ccccc3c21.[I-]			> 20 mg/L	> 20 mg/L	1.2 mg/L	1.5 mg/L	> 20 mg/L	> 20 mg/L		> 23.8 mg/L		
CN(C)c1ccc2sc3ccc[n+](C)c3c2c1	3 mg/L		> 20 mg/L	> 20 mg/L	0.2 mg/L	0.18 mg/L	> 20 mg/L	15 mg/L		> 23.8 mg/L		
[I-].c1ccc(CCCCC[n+]2cccc3sc4ccccc4c32)cc1	1.2 mg/L		20 mg/L	> 20 mg/L	0.22 mg/L	0.27 mg/L	20 mg/L	1.5 mg/L		20 mg/L		
C[n+]1c2c(cc3ccccc31)Cc1ccccc1-2.[I-]			> 20 mg/L	> 20 mg/L			> 20 mg/L	> 20 mg/L				
O=C(O)c1cn(C2CC2)c2cc(N3CCNCC3)c(F)cc2c1=O [CIPROFLOXACIN]								0.35 mg/L (≈ 1.06 µM)				

More lines, main results first:

IC50 (Leishmania donovani)	IC50 (Aspergillus fumigatus)	MIC (Cryptococcus neoformans)	MIC (Candida albicans)	IC50 (Plasmodium falciparum [1])	IC50 [2]	MIC (Aspergillus fumigatus)	IC50 [3]	IC50 (Cryptococcus neoformans)	SMILES	IC50 (Vero)	Activity (Plasmodium falciparum [4])	Activity (Plasmodium falciparum [5])
0.6 mg/L			> 20 mg/L	0.74 mg/L	0.74 mg/L	20 mg/L	> 20 mg/L	8 mg/L	COc1ccc2c(c1)cc1sc3ccccc3c1[n+]2C.[I-]	> 23.8 mg/L		
40 mg/L		> 20 mg/L	> 20 mg/L			> 20 mg/L	> 20 mg/L		C[n+]1c2ccc(C(N)=O)cc2cc2sc3ccccc3c21.[I-]	> 23.8 mg/L	inactive	inactive
0.39 mg/L		> 20 mg/L	> 20 mg/L	4.5 mg/L		10 mg/L	20 mg/L		C[n+]1c2ccc(C(=O)O)cc2cc2sc3ccccc3c21.[I-]	7 mg/L		inactive
0.23 mg/L			2 mg/L	0.35 mg/L	0.18 mg/L	> 20 mg/L	15 mg/L		C[n+]1c2ccccc2cc2[nH]c3ccccc3c21.[I-] [CRYPTOLEPTINE IODIDE]	3.2 mg/L		
2.2 mg/L	15 mg/L	> 20 mg/L	> 20 mg/L	0.28 mg/L	0.28 mg/L		> 20 mg/L		C[n+]1c2ccccc2cc2oc3ccccc3c21.[I-]	> 23.8 mg/L		
0.42 mg/L		15 mg/L	2 mg/L	2.8 mg/L	4 mg/L	4 mg/L	> 20 mg/L		C[n+]1c2ccc(Cl)cc2cc2sc3ccccc3c21.[I-]	> 23.8 mg/L		
0.27 mg/L	6.5 mg/L	> 20 mg/L	10 mg/L	0.3 mg/L	0.34 mg/L		15 mg/L		C[n+]1c2ccccc2cc2sc3ccccc3c21.O=S(=O)([O-])C(F)(F)F	> 23.8 mg/L		
2.6 mg/L		> 20 mg/L	> 20 mg/L			20 mg/L	> 20 mg/L		C[n+]1c2ccc(C#N)cc2cc2sc3ccccc3c21.[I-]	> 23.8 mg/L	inactive	inactive
0.35 mg/L				2 mg/L	1.6 mg/L	> 20 mg/L	> 20 mg/L		C[n+]1c2ccccc2cc2sc3ccccc3c21.[I-]	> 23.8 mg/L		
